From ChEMBL document CHEMBL4041521, “3-Aroylindoles display antitumor activity in vitro and in vivo: Effects of N1-substituents on biological activity” (Eur J Med Chem, 2017)
pIC50: −log10 of the molar value. Calls of active or inactive are those of the source. The calls are words filed in the database; no cut-off is given here.

Assays:
[1] = Inhibition of HDAC activity in human HeLa cell nuclear extract using fluorometric substrate measured after 30 mins by fluorescence assay; format: cell-based
Homo sapiens [2] = organism: Homo sapiens; experiment: Inhibition of HDAC in human PC3 cells assessed as increase in alpha-tubulin acetylation by Western blot analysis; format: cell-based
How it was run: (§1)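 PC3 prostate cancer cells treated, then lysed in 20 mM Tris-HCl pH 7.5 with 150 mM NaCl, EDTA/EGTA, phosphatase and protease inhibitors, 0.1% Triton X-100. Lysates spun 13,000 rpm for 30 min, then immunoblotted for acetylated α-tubulin and acetylated histone H3.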

[3] = molecular target: T1, Protein deacetylase HDAC6 (Homo sapiens, UniProt Q9UBN7); experiment: Inhibition of recombinant human HDAC6 using fluorogenic substrate by fluorescence assay
T1 sequence (Q9UBN7 whole entry): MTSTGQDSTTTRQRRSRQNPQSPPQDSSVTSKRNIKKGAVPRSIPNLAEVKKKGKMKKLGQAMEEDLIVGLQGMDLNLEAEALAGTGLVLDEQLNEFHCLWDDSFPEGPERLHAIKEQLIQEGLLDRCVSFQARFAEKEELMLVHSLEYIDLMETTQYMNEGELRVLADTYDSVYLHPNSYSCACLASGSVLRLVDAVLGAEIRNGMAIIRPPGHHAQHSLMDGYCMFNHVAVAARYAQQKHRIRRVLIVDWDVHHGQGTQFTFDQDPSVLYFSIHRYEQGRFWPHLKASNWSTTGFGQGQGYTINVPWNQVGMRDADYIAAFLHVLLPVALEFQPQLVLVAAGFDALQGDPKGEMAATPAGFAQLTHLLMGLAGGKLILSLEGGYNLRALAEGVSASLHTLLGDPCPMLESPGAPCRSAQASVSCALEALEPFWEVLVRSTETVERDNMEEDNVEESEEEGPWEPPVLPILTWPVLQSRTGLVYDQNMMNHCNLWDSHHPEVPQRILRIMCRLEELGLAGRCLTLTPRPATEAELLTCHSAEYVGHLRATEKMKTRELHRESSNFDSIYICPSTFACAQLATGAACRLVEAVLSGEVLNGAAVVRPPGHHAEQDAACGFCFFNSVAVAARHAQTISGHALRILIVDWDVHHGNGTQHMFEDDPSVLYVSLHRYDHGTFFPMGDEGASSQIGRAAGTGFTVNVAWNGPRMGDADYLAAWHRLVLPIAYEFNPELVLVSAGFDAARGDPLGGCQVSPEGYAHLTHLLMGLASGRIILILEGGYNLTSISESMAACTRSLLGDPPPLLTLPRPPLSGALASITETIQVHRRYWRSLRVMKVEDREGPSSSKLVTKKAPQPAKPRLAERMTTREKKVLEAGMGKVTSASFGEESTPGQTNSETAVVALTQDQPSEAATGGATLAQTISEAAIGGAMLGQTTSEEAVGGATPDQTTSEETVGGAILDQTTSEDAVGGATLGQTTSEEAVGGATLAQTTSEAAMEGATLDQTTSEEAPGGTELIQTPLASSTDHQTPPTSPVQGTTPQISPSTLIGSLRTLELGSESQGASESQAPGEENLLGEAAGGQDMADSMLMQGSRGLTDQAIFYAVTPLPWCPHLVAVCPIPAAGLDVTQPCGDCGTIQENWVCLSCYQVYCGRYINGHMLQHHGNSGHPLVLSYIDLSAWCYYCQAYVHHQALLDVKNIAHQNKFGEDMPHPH

Histone deacetylase 1 = Histone deacetylase 1 (Homo sapiens, UniProt Q13547); experiment: Inhibition of recombinant human HDAC1 using fluorogenic substrate by fluorescence assay
PC-3 = experiment: Antiproliferative activity against human PC3 cells measured after 48 hrs by sulforhodamine-B assay; format: functional, cell-based; details: PC-3, 48 h
HCT-116 = experiment: Antiproliferative activity against human HCT116 cells measured after 48 hrs by sulforhodamine-B assay; format: functional, cell-based; details: HCT-116, 48 h
Sus scrofa [4] = organism: Sus scrofa; experiment: Inhibition of purified porcine tubulin polymerization measured every 1 min for 30 mins
Homo sapiens [5] = organism: Homo sapiens; experiment: Inhibition of HDAC in human PC3 cells assessed as increase in histone-H3 acetylation by Western blot analysis; format: cell-based; how it was run: as §1
A549 = experiment: Antiproliferative activity against human A549 cells measured after 48 hrs by sulforhodamine-B assay; format: functional, cell-based; details: A549, 48 h
Histone deacetylase 2 = Histone deacetylase 2 (Homo sapiens, UniProt Q92769); experiment: Inhibition of recombinant human HDAC2 using fluorogenic substrate by fluorescence assay
Homo sapiens [6] = organism: Homo sapiens; experiment: Inhibition of HDAC in human PC3 cells assessed as increase in histone-H3 acetylation at 0.01 to 10 uM by Western blot analysis; format: cell-based; how it was run: as §1
Sus scrofa [7] = organism: Sus scrofa; experiment: Inhibition of purified porcine tubulin polymerization at 10 uM measured every 1 min for 30 mins
Homo sapiens [8] = organism: Homo sapiens; experiment: Inhibition of tubulin polymerization in human PC3 cells assessed as […] in MPM2 expression at 0.01 to 10 uM by Western blot analysis; format: cell-based
Sus scrofa [9] = organism: Sus scrofa; experiment: Inhibition of purified porcine tubulin polymerization at 1 to 10 uM measured every 1 min for 30 mins
Mus musculus = experiment: Toxicity in human RPMI8226 cells xenografted in athymic mouse assessed as mortality at 1 mg/kg, ip administered once in a week; format: organism-based; details: in vivo
How it was run: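 RPMI-8226 xenograft nude mice given bortezomib 1 mg/kg i.p. once a week as reference treatment; animal deaths recorded.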

Homo sapiens [10] = organism: Homo sapiens; experiment: Selectivity ratio of IC50 for recombinant human HDAC8 to IC50 for recombinant human HDAC6

Chain of Histone deacetylase 1 (Q13547 whole entry): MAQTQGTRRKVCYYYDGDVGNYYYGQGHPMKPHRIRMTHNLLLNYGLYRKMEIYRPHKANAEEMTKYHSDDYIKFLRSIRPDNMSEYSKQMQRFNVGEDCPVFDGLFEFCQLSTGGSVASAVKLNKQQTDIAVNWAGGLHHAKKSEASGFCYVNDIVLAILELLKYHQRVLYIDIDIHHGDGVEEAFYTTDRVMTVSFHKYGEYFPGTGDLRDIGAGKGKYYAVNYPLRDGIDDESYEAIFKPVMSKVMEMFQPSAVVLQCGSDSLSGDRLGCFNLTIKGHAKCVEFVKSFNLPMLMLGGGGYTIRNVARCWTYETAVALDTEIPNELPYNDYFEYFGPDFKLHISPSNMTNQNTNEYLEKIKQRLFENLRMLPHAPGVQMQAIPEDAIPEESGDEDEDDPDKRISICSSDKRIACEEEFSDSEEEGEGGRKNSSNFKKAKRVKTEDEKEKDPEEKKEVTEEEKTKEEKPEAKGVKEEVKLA
Chain of Histone deacetylase 2 (Q92769 whole entry): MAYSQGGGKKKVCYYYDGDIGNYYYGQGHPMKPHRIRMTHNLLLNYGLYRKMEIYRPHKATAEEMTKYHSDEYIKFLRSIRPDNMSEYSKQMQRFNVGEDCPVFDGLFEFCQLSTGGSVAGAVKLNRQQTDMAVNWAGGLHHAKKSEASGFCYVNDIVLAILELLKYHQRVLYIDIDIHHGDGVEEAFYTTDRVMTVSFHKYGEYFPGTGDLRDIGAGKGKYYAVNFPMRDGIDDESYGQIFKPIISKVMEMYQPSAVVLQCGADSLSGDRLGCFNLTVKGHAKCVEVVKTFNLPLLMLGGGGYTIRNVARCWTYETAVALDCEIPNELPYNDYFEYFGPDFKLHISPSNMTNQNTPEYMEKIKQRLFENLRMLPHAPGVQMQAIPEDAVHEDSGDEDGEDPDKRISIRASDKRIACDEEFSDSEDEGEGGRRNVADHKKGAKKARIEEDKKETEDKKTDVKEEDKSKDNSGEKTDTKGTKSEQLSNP

| SMILES | pIC50 [1] | alpha-tubulin acetylation increase (Homo sapiens [2]) | pIC50 [3] | pIC50 (Histone deacetylase 1) | pIC50 (PC-3) | pIC50 (HCT-116) | inhibition (Sus scrofa [4]) | inhibition (Homo sapiens [5]) | pIC50 (A549) | pIC50 (Histone deacetylase 2) | inhibition (Homo sapiens [6]) | inhibition (Sus scrofa [7]) | inhibition (Homo sapiens [8]) | inhibition (Sus scrofa [9]) | Activity (Mus musculus) | Ratio IC50 (Homo sapiens [10]) |
| --- | --- | --- | --- | --- | --- | --- | --- | --- | --- | --- | --- | --- | --- | --- | --- | --- |
| COc1ccc2c(C(=O)c3cc(OC)c(OC)c(OC)c3)cn(Cc3ccc(/C=C/C(=O)NO)cc3)c2c1 | 6.83 | Dose-dependent effect | 7.15 | 6.89 | 6.18 | 5.78 | Dose-dependent effect | Dose-dependent effect | 6.17 | 6.54 |  |  |  |  |  |  |
| COc1cc(C(=O)c2cn(S(=O)(=O)c3cccc(/C=C/C(=O)NO)c3)c3ccccc23)cc(OC)c1OC | 6.76 |  | 6.10 | 6.86 | 5.24 | 5.17 |  |  | 5.34 | 5.63 | inactive | inactive | inactive |  |  |  |
| COc1ccc2c(C(=O)c3cc(OC)c(OC)c(OC)c3)cn(Cc3ccc(C(=O)Nc4ccccc4N)cc3)c2c1 | < 5.00 |  |  |  | 6.80 | 6.64 | Dose-dependent effect |  | 6.68 |  |  |  |  |  |  |  |
| COc1cc(C(=O)c2cn(Cc3ccc(/C=C/C(=O)NO)cc3)c3ccccc23)cc(OC)c1OC | 6.75 | Dose-dependent effect | 6.86 | 6.85 | 5.58 | 5.26 |  | Dose-dependent effect | 5.72 | 6.41 |  | inactive | inactive |  |  |  |
| COc1ccc(C(=O)c2cn(Cc3ccc(C(=O)NO)cc3)c3cc(OC)ccc23)cc1 | 6.84 | Dose-dependent effect | 6.96 | 6.80 | 5.73 | 5.72 |  | Dose-dependent effect | 6.03 | 6.68 |  | inactive | inactive |  |  |  |
| COc1ccc2c(C(=O)c3cc(OC)c(OC)c(OC)c3)cn(S(=O)(=O)c3ccc(/C=C/C(=O)NO)cc3)c2c1 | < 5.00 |  | < 5.00 | < 5.00 | 7.18 | 7.15 |  |  | 6.92 | < 5.00 |  |  |  | Active |  |  |
| CC(C)C[C@H](NC(=O)[C@H](Cc1ccccc1)NC(=O)c1cnccn1)B(O)O [BORTEZOMIB] |  |  |  |  |  |  |  |  |  |  |  |  |  |  | Toxic |  |
| CN1CCc2c(c3ccccc3n2Cc2ccc(C(=O)NO)cc2)C1 |  |  |  |  |  |  |  |  |  |  |  |  |  |  |  | 14 |
